Screening data (PubChem)
Most compounds without a hit are left out; they make up all but 3.4% or so of the library.
MEKK3 PB1 HTS: modulators of MEKK3-MEK5 PB1 binding, primary screen, biochemical, wildtype MEKK3, multiplex bead flow cytometry, Alexa488-MEK5; Mitogen-activated protein kinase kinase kinase 3 (Homo sapiens), Q99759; bead-based flow cytometry, Alexa488-MEK5 binding to MEKK3; actives lie on both sides; 0 = blocked by unlabeled MEK5, 100 = vehicle; binding response (% of control), % at 10 µM; 290,000 tested, 1.4% active;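 active = binding response more than 3 SD above or below the average of its plate-row segment, actives on both sides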;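 also: Alexa488 bead fluorescence after subtracting the streptavidin-only scavenger bead signal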
Target sequence (Q99759 whole entry, looked up): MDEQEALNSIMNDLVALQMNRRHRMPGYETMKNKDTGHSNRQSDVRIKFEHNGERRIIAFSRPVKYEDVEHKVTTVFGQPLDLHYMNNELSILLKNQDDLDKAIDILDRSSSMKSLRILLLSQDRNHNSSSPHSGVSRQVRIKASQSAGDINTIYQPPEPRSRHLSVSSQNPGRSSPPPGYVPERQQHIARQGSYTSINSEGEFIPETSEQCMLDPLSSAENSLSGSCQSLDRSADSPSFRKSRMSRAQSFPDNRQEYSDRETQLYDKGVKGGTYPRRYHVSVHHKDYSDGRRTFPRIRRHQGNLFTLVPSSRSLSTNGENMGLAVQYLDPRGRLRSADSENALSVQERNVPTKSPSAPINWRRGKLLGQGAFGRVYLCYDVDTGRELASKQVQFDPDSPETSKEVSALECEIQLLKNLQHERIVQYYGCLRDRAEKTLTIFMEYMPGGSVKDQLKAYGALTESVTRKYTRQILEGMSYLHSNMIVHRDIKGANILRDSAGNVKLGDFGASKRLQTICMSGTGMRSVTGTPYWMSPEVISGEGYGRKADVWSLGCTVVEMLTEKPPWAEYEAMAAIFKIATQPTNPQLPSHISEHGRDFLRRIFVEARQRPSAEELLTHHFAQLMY
MEKK2wt PB1 HTS: modulators of MEK5 binding to wildtype MEKK2, primary screen, biochemical, multiplex bead flow cytometry, Alexa488-MEK5; Alexa488-MEK5 binding to MEKK2 WT; actives lie on both sides; binding response (% of control), % at 10 µM; 290,000 tested, 1.1% active; Mitogen-activated protein kinase kinase kinase 2 (Homo sapiens), Q9Y2U5; in the data active = binding response below about 67% or above about 130%
IMP-1 inh: IMP-1 metallo-beta-lactamase inhibitors, primary screen, biochemical, epi-absorbance readout, Pseudomonas aeruginosa enzyme. purified IMP-1, nitrocefin hydrolysis, epi-absorbance fluorescence. inhibition, % at 5.6 µM. 290,000 tested, 0.45% active;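 active = inhibition above the mean plus 3 SD of all compounds in the same screening run, cut at about 4.5% in these data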;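 also: 0% = IMP-1 with DMSO and 100% = DMSO wells lacking enzyme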
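Material – recombinant IMP-1 enzyme, purified · Amount – IMP-1 0.2 nM before substrate addition · Medium – HEPES buffer pH 7.1 with ZnSO4 and Brij 35 · Timing – 25 °C, 15 min preincubation, 25 min reaction · Measured by – plate fluorescence quenching by hydrolysis product, ex 480/em 530 nm · Read-out – percent enzyme inhibition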
MEKK2mut PB1 HTS: MEK5 binding signal on mutant MEKK2 PB1, primary screen, biochemical, multiplex bead flow cytometry, Alexa488-MEK5; Alexa488-MEK5 binding to MEKK2 mutant; 290,000 tested, 0.35% active; percent response, % at 10 µM; in the data active = percent response above about 24%, passing the limit was not always enough
VIM-2 inhibitor: VIM-2 metallo-beta-lactamase inhibitors, primary screen, biochemical, epi-absorbance readout, Pseudomonas aeruginosa enzyme | purified VIM-2, nitrocefin hydrolysis, epi-absorbance fluorescence | inhibition, % at 5.6 µM | 290,000 tested, 0.89% active | AID 1527, 2009;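 active = inhibition above the mean of all tested compounds plus 3 SD, cutoff set per screening run, cut at about 7.5% in these data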;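 also: red hydrolysis product quenches plate fluorescence so inhibitors raise well fluorescence; 0% = enzyme with DMSO and 100% = DMSO without enzyme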
MEKK2wt confirm: modulators of MEK5 binding to wildtype MEKK2, confirmation, biochemical, single concentration, multiplex bead flow cytometry | Alexa488-MEK5 binding to MEKK2 WT; actives lie on both sides | shares compounds with MEKK3 PB1 HTS | binding response (% of control), % at 10 µM | 5,900 tested, 2.4% active; in the data active = binding response below about 16% or above about 210%; inactive = in between
MEKK2mut-MEK5: mutant MEKK2 PB1-MEK5 binding signal retest – biochemical, single concentration, multiplex bead flow cytometry, confirmation; Alexa488-MEK5 binding to MEKK2 mutant; 5,900 tested, 2% active; percent response, % at 10 µM; shares compounds with MEKK3 PB1 HTS; in the data active = percent response mostly above about 71%, no sharp cut-off; inactive = mostly below about 38%;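 also: higher means compound restores mutant binding toward wildtype level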
MEKK3-MEK5 inh: MEKK3 wild-type PB1 binding to MEK5, inhibitors, confirmation, biochemical, bead multiplex flow cytometry, single concentration, wildtype; binding response (% of control), % at 10 µM; 5,900 tested, 1.8% active; Alexa488-MEK5 binding to MEKK3; stronger effect = lower value; shares compounds with MEKK3 PB1 HTS;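 active = binding response below 72% of control, or above a set upper limit, though filed actives all read lower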;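 also: 100% = DMSO only wells and 0% = binding blocked by excess unlabeled MEK5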
An asterisk follows results filed as active; x = no result given; [ ] = another dose, or the depositor's remark.

SMILES	MEKK3 PB1 HTS	MEKK2wt PB1 HTS	IMP-1 inh	MEKK2mut PB1 HTS	VIM-2 inhibitor	MEKK2wt confirm	MEKK2mut-MEK5	MEKK3-MEK5 inh
CCCc1cc(NCc2ccccn2)n2c(nc3ccccc32)c1C#N	123	112	-3	0	4	x	x	x
N#Cc1ccsc1NC(=O)CN1CCOCC1	97	95	-2	-5	-3	x	x	x
COc1ccc(Cn2c(SCc3ccccc3C)nc3cc(OC)c(OC)cc3c2=N)cc1	118	278*	-1	96*	-1	252*	79*	113
Cn1nc(-c2ccc(Cl)cc2)c2cc(C(=O)NCCN3CCOCC3)sc21	113	136*	-4	9	-4	127	14	109
C=CCNC(=O)/C=C/c1cccs1	135*	112	-3	-1	-1	115	17	108
CN(CCO)c1cc(N2CCCCC2)c2nonc2c1[N+](=O)[O-]	119	106	-4	-1	-2	x	x	x
Cc1sc(NC(=O)c2cccc([N+](=O)[O-])c2)c(C(N)=O)c1-c1ccc(C(C)(C)C)cc1	91	87	4	-3	-3	x	x	x
COc1cc2ccccc2cc1C(=O)Nc1sc2c(c1C(N)=O)CCN(C(C)C)C2	107	150*	7.1*	29*	3	170	42	110
CCCC(=O)OC1CC(C)N(C(=O)c2ccccc2)c2ccc(C)cc21 (configuration not stated)	12*[inhibitor]	21*[inhibitor]	-5	-40	-1	99	-1	100
Cc1cc(C)n(C(=O)c2ccc(S(=O)(=O)NCC3CCCO3)cc2)n1 (configuration not stated)	113	110	-4	13	0	x	x	x
COCCCNC(=O)c1cc2c(-c3cccc(OC)c3)nn(C)c2s1	104	108	-1	3	3	x	x	x
C/C=C/C=N/NC(=O)CN(c1ccc(Br)cc1)S(=O)(=O)c1ccccc1	149*	112	-4	1	-3	97	-1	99
O=C(O)c1ccc(N2CCCCC2)cc1	100	98	-3	-2	-4	x	x	x
CC(=O)c1ccc(N2CCN(C(=O)C3(S(=O)(=O)c4ccc(Cl)cc4)CC3)CC2)cc1	96	100	-1	-4	-2	x	x	x
CCc1nnc(NC(=O)C2=NN(C3CCS(=O)(=O)C3)C(=O)CC2)s1 (configuration not stated)	93	88	0	-10	2	x	x	x
Fc1ccc(NC(=S)NC2CCN(Cc3ccccc3)CC2)cc1	102	108	-3	2	-2	x	x	x
CC(=O)c1cccc(NC(=O)C2C3CCC(C3)C2C(=O)O)c1 (configuration not stated)	105	108	-1	6	0	x	x	x
Cc1ccc2c(c1)nnn2C1CCN(CC(=O)c2ccc(Cl)cc2)CC1	129*	120	-3	5	1	102	4	101
CC(C)c1ccc(CNC(=O)CSCC(=O)Nc2ccc3ccccc3c2)cc1	117	140*	1	12	1	106	2	101
CCC(=O)Nc1ccc(-c2nnc(SCC(=O)N3CCCCC3)n2C)cc1	2.0*[inhibitor]	1.0*[inhibitor]	-3	-15	-2	103	1	108
Cc1oc(-c2ccccc2)cc1C(=O)Nc1ccccc1	113	111	-3	11	-3	x	x	x
COc1ccc(C(=O)NCc2nnc(SCC(=O)Nc3ccccc3F)o2)cc1	3.0*[inhibitor]	3.0*[inhibitor]	-1	-67	-2	105	5	102
Cc1cccc2sc(NC(=O)CSc3nc4ccccc4o3)nc12	103	101	-3	0	-3	x	x	x
COC(=O)c1ccc(Oc2ccc(C(C)(C)C)cc2)c([N+](=O)[O-])c1	x	x	-2	x	-1	x	x	x
O=C(CN1C(=O)NC(CCc2ccccc2)C1=O)NC1CC1 (configuration not stated)	85	96	-3	-4	4	x	x	x
SMILES	MEKK3 PB1 HTS	MEKK2wt PB1 HTS	IMP-1 inh	MEKK2mut PB1 HTS	VIM-2 inhibitor	MEKK2wt confirm	MEKK2mut-MEK5	MEKK3-MEK5 inh
COc1ccc(S(=O)(=O)Nc2ccc(NC(C)=O)cc2)cc1	100	101	-1	1	-1	x	x	x
COCCNC(=O)Cn1c(=O)n(Cc2ccc(C(=O)NCCc3ccc(OC)c(OC)c3)cc2)c(=O)c2ccccc21	37*[inhibitor]	45*[inhibitor]	-1	-18	-1	102	4	103
CCOCC(=O)Nc1ccc(-c2cn3cccnc3n2)cc1	99	104	0	-3	-1	x	x	x
CN(C)S(=O)(=O)c1ccc(C(=O)NC(=O)CSc2ccccc2)cc1	131*	102	-2	-1	-4	100	1	105
CC1CCCC(NC(=O)Cc2ccc(Br)cc2)C1C (configuration not stated)	131*	101	-1	8	-2	99	2	102
O=C(Nc1ccc(F)cc1)Nc1ccc(Cl)cn1	105	106	-3	5	-5	x	x	x
O=C1c2cccnc2C(Nc2ccc(Cl)cc2)N1Cc1cccs1 (configuration not stated)	75*[inhibitor]	54*[inhibitor]	0	-16	-1	108	7	104
Nc1nncn1C(=O)CCCN1C(=O)c2ccccc2C1=O	122*	121	-9	5	-1	107	5	101
Cc1cc(Cl)ccc1OCC(=O)Nn1c(C)ccc1C	128*	123	-3	9	-2	96	-1	100
CCOC(=O)COc1ccc(Oc2nc(C)cc(OC)n2)nn1	102	102	1	0	0	x	x	x
CC(C)Cn1c(-c2csc(C(C)C)c2)n[nH]c1=S	95	79	-1	-11	-2	x	x	x
CCn1c(SCC(=O)NCC(=O)Nc2ccc(F)cc2)nnc1-c1cccs1	0.0*[inhibitor]	-4.0*[inhibitor]	-2	-21	0	109	9	105
COc1cc(C2Nc3ccccc3NC3=C2C(=O)CC(C)(C)C3)cc(OC)c1OC (configuration not stated)	108	108	-3	24*	-2	103	-5	100
